E coli WT exp: growth inhibitors of wild-type E. coli, primary screen, strain BW25113, expanded library, OD600. OD600 absorbance. growth inhibition, % at 100 µM. 98,000 compounds, 0.15% hits. AID 710, 2007;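 active = growth inhibition above about 50% at one test dose, limit read from the data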;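 also: growth measured after 20 h incubation at 37 °C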
Ecoli tolC: growth inhibitors of E. coli tolC mutant, primary screen, strain BW25113 ΔtolC::kan, 384-well. OD615. growth inhibition, % at 10 µM (by protocol). 65,000 compounds, 2.2% hits. AID 573, 2007;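 active = growth inhibition at or above a cutoff equal to the mean over every tested compound plus 3 SD, cut at about 60% in these data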;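 also: growth measured after 20 h incubation at 37 °C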
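Test system: E. coli BW25113 ΔtolC::kan bacteria | Medium: Kanamycin-containing LB broth (50 µg/mL) | Dosing: One dose of 10 µM final | Times: 20 h incubation with compound, 37 °C | Detection: Optical density read at 615 nm | Read-out basis: Percent growth inhibition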
EphB4 antag: EphB4-ephrin-B2 interaction antagonists, primary screen, biochemical, TNYL-RAW peptide probe, fluorescence polarization; AID 720, 2007; inhibition, % at 7 µM; Ephrin type-B receptor 4 (Homo sapiens), P54760; EphB4 LBD / TNYL-RAW-Alexa532 peptide; 97,000 compounds, 0.15% hits;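 active = inhibition above the screen-wide mean inhibition plus 3 SD, cut at about 15% in these data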
Target sequence (P54760 whole entry, looked up, the tested form may be a part): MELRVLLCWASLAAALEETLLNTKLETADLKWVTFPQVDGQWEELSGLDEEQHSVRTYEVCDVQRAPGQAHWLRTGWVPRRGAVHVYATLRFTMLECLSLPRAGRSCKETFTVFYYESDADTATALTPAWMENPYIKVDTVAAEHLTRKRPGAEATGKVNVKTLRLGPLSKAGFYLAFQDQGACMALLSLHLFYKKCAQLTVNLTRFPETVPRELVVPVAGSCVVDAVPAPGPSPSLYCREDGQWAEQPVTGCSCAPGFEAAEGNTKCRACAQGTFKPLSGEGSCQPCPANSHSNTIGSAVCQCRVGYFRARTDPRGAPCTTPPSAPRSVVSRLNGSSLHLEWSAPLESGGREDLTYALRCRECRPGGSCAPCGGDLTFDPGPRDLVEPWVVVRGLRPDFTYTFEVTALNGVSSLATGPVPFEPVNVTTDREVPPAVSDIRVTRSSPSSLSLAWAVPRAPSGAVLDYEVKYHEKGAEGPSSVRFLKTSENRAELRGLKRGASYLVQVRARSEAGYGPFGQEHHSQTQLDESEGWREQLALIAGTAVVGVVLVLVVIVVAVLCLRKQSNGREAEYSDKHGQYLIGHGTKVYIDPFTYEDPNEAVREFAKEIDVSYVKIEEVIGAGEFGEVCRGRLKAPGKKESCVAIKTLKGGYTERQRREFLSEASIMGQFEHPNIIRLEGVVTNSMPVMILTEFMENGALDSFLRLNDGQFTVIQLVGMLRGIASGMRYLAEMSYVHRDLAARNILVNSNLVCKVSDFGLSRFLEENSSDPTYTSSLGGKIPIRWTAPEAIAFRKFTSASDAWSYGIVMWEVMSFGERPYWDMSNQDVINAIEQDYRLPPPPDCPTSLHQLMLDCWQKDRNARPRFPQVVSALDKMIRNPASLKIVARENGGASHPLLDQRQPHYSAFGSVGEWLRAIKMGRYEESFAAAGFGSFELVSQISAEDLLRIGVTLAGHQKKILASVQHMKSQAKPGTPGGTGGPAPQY
PostGolgi yeast: phenotypic screen on post-Golgi transport, primary screen; 98,000 compounds, 0.9% hits; inhibition, % at 10 µM; post-Golgi transport phenotypic cell assay; AID 739, 2007;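 also: yeast cells grown in 1536-well plates; yeast grown about 18 h at 30C before absorbance read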
PostGolgi ctrl: growth inhibition of yeast control strain, primary screen, counter-screen for post-Golgi transport modulator project; efflux-deficient yeast background strain, growth absorbance A615, 16 h; inhibition, % at 10 µM; 98,000 compounds, 5% hits
Numbers stand for hits. Hits are enriched below; roughly 6% of the tested compounds scored in any of these assays. Rule as the data show it, unless noted: active = inhibition above about 30%; inactive = the rest.

What do the screens show for `O=C(NCc1ccc2c(c1)OCO2)c1ccc(N2C(=O)C3CCCCC3C2=O)cc1` (centres undefined)?
E coli WT exp: inactive; EphB4 antag: inactive; PostGolgi yeast: inactive; PostGolgi ctrl: inactive

Results for OC(CNC1CCCCC1)CN1CCN(CC(O)CNC2CCCCC2)CC1 (centres undefined) ?
Ecoli tolC: inactive

What do the screens show for `COc1ccc(NC(=O)N2CCN(c3nc(-c4cccc(OC)c4)cs3)CC2)cc1`?
E coli WT exp: inactive; Ecoli tolC: inactive; EphB4 antag: inactive; PostGolgi yeast: inactive; PostGolgi ctrl: 41.5

What do the screens show for `COc1ccc(NS(=O)(=O)c2ccc3oc4ccccc4c3c2)cn1`?
E coli WT exp: inactive; Ecoli tolC: 100; EphB4 antag: inactive; PostGolgi yeast: inactive; PostGolgi ctrl: 47

How did COc1cc(C)ccc1OCCCOc1cc(C)ccc1Cl do in these assays?
EphB4 antag: inactive

What do the screens show for `CCN(CC)c1ccc(C(=O)n2cnc3ccccc32)cc1`?
E coli WT exp: inactive; Ecoli tolC: 78; PostGolgi yeast: inactive; PostGolgi ctrl: inactive

Results for Cc1ccc2[nH]c(=O)c(C(c3nnnn3CC3CCCO3)N3CCc4ccccc4C3)cc2c1 (centres undefined) ?
E coli WT exp: inactive; Ecoli tolC: inactive; EphB4 antag: inactive; PostGolgi yeast: inactive; PostGolgi ctrl: inactive

Results for Cc1nnc(N2CCN(c3ccccc3)CC2)c2nn(-c3ccccc3F)c(C)c12 ?
EphB4 antag: inactive

How did O=S(=O)(c1ccc(Br)cc1)N1CCN(c2ccc3nnc(-c4ccccc4)n3n2)CC1 do in these assays?
E coli WT exp: inactive; EphB4 antag: inactive; PostGolgi yeast: inactive; PostGolgi ctrl: 56

What do the screens show for `COc1ccc(OC)c(N2C(=O)CC(Cc3ccc(C)cc3)C2=O)c1` (centres undefined)?
Ecoli tolC: inactive; EphB4 antag: inactive

What do the screens show for `CCOC(=O)N1CCC(N(CCCOC)C(=O)Nc2cccc(OC)c2)CC1`?
E coli WT exp: inactive; Ecoli tolC: inactive; EphB4 antag: inactive; PostGolgi yeast: inactive; PostGolgi ctrl: inactive

Results for CC12CCC(C(=O)NCc3cccnc3)(OC1=O)C2(C)C (centres undefined) ?
E coli WT exp: inactive; Ecoli tolC: inactive; EphB4 antag: inactive; PostGolgi yeast: inactive; PostGolgi ctrl: inactive

How did CCOC(=O)C1=C(C)n2c(s/c(=C/c3cccc([N+](=O)[O-])c3)c2=O)=NC1c1ccc(O)c(OC)c1 (centres undefined) do in these assays?
E coli WT exp: inactive; EphB4 antag: inactive; PostGolgi yeast: 61; PostGolgi ctrl: 39

What do the screens show for `O=C(Cn1cc2c(n1)CCCC2)N1CCc2ccccc21`?
E coli WT exp: inactive; Ecoli tolC: inactive; PostGolgi yeast: inactive; PostGolgi ctrl: 38

Results for NS(=O)(=O)c1ccc(CCNC(=O)Nc2ccc(Cl)c(Cl)c2)cc1 ?
E coli WT exp: inactive; EphB4 antag: inactive; PostGolgi yeast: inactive; PostGolgi ctrl: inactive

Results for Cc1cc(C)c2c(N)c(S(=O)c3ccc(C(C)(C)C)cc3)sc2n1 (centres undefined) ?
E coli WT exp: inactive; EphB4 antag: inactive; PostGolgi yeast: inactive; PostGolgi ctrl: inactive

Results for CC1=CCC(C(=O)N/N=C/c2cccs2)C(c2ccc(F)cc2)C1 (centres undefined) ?
E coli WT exp: inactive; EphB4 antag: inactive; PostGolgi yeast: inactive; PostGolgi ctrl: 45

What do the screens show for `COc1cc(CNCCc2ccc(F)cc2)ccc1OCc1ccc(Cl)nc1`?
E coli WT exp: inactive; EphB4 antag: inactive; PostGolgi yeast: inactive; PostGolgi ctrl: inactive

How did CC(C)CC(=O)NC(=S)Nc1ccccc1C(=O)Nc1ccccc1 do in these assays?
E coli WT exp: inactive; EphB4 antag: inactive; PostGolgi yeast: inactive; PostGolgi ctrl: inactive

How did Cc1ccc2c(n1)CC(C)(C)C/C2=N\O do in these assays?
EphB4 antag: inactive

What do the screens show for `CCOC(=O)c1cccc(NC(=O)CN(c2ccc(C)cc2)S(=O)(=O)c2c(C)n[nH]c2C)c1`?
E coli WT exp: inactive; Ecoli tolC: inactive; EphB4 antag: inactive; PostGolgi yeast: inactive; PostGolgi ctrl: inactive

How did CN(c1ccccc1C(=O)Nc1ccc(S(=O)(=O)N2CCCCC2)cc1)S(C)(=O)=O do in these assays?
E coli WT exp: inactive; Ecoli tolC: 100.0; EphB4 antag: inactive; PostGolgi yeast: inactive; PostGolgi ctrl: inactive

How did Nc1cc(-c2ccc(Br)cc2)nn1S(=O)(=O)c1cccc2nsnc12 do in these assays?
E coli WT exp: inactive; EphB4 antag: inactive; PostGolgi yeast: 44.1; PostGolgi ctrl: 83.1

How did COc1ccccc1N1CCN(C(=O)CSc2nc3ccccc3o2)CC1 do in these assays?
E coli WT exp: inactive; EphB4 antag: inactive; PostGolgi yeast: 33; PostGolgi ctrl: inactive

What do the screens show for `COc1ccc2cc(C(c3nnnn3C(C)(C)C)N3CCc4ccccc4C3)c(=O)[nH]c2c1` (centres undefined)?
E coli WT exp: inactive; Ecoli tolC: inactive; EphB4 antag: inactive; PostGolgi yeast: inactive; PostGolgi ctrl: inactive

What do the screens show for `Cc1ccc2cc(C#N)c(N3CCN(C)CC3)nc2c1`?
EphB4 antag: inactive

What do the screens show for `CCCN(CCC)c1nc2ccccc2n2c(C)nnc12`?
E coli WT exp: inactive; Ecoli tolC: inactive; EphB4 antag: inactive; PostGolgi yeast: inactive; PostGolgi ctrl: 45

Results for O=S(=O)(Nc1cccc2cccnc12)c1ccc(S(=O)(=O)N2CCCC2)cc1 ?
E coli WT exp: inactive; Ecoli tolC: 81; EphB4 antag: inactive; PostGolgi yeast: inactive; PostGolgi ctrl: inactive

How did CC(C)(C)c1cnnn1-c1ccc(-c2csc(N)n2)cc1 do in these assays?
E coli WT exp: inactive; Ecoli tolC: inactive; EphB4 antag: inactive; PostGolgi yeast: inactive; PostGolgi ctrl: 46

What do the screens show for `Cc1ccc(-c2ccc(C(=O)O)[nH]2)cc1`?
E coli WT exp: inactive; Ecoli tolC: inactive; EphB4 antag: 16.0; PostGolgi yeast: inactive; PostGolgi ctrl: inactive

Results for COc1ccc(-c2c3c(=O)n(C)c(=O)n(C)c3cn2C2CCCCC2)cc1 ?
E coli WT exp: inactive; Ecoli tolC: inactive; EphB4 antag: inactive; PostGolgi yeast: inactive; PostGolgi ctrl: 41

Results for Cc1nnc(-c2cccc(Br)c2)c2cn(-c3ccc(Br)cc3)nc12 ?
E coli WT exp: inactive; EphB4 antag: inactive; PostGolgi yeast: 64; PostGolgi ctrl: 49

Results for COC(=O)c1ccccc1NC(=O)C1CCN(C(=O)c2ccc(OC)cc2)CC1 ?
E coli WT exp: inactive; EphB4 antag: inactive; PostGolgi yeast: inactive; PostGolgi ctrl: inactive

How did Cn1c(-c2ccc3c(c2)OCO3)cnc1N do in these assays?
E coli WT exp: inactive; Ecoli tolC: 91; EphB4 antag: inactive; PostGolgi yeast: inactive; PostGolgi ctrl: inactive

Results for O=C(c1ccco1)N1CCC(c2nc(-c3ccccc3Cl)no2)CC1 ?
E coli WT exp: inactive; Ecoli tolC: inactive; EphB4 antag: inactive; PostGolgi yeast: inactive; PostGolgi ctrl: inactive

Screening results as filed in PubChem.
